Source: PubChem BioAssay
Only some compounds are listed: those with a hit (about 2.1% of all), similar ones and a draw of the others.
Xi reactivation = X-chromosome reactivation activator | XiGFP mouse fibroblasts, % GFP-positive cells imaging, 3 d; cells co-treated with 5-aza-dC sensitizer; scaled so ellipticine positive control = 100% | activation, % at 7.58 µM | 360,000 tested, 0.055% active | AID 743238;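 active means mean normalized replicate activation at least 10% and every replicate at or above 10%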;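 further: 0% = median of on-plate neutral control wells and 100% = ellipticine 6 µM median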
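material = 68-5-11 XiGFP fibroblast line | medium = DMEM plus 5-aza-dC sensitizer | schedule = 3 days compound exposure | benchmarks = positive control ellipticine, 6 µM final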
AF4-AF9 inh = inhibitors of human MLL-AF4/AF9 interaction; 350,000 tested, 0.47% active; P42568; AID 651704; AlphaScreen, biotin-AF4 peptide binding to FLAG-AF9; inhibition, % at 10 µM;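 active means every replicate reaching a set inhibition limit, whatever the replicate mean, cut at about 25% in these data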;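 further: 0% = plate neutral control median and 100% = total signal loss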
Target sequence (P42568 whole entry, looked up): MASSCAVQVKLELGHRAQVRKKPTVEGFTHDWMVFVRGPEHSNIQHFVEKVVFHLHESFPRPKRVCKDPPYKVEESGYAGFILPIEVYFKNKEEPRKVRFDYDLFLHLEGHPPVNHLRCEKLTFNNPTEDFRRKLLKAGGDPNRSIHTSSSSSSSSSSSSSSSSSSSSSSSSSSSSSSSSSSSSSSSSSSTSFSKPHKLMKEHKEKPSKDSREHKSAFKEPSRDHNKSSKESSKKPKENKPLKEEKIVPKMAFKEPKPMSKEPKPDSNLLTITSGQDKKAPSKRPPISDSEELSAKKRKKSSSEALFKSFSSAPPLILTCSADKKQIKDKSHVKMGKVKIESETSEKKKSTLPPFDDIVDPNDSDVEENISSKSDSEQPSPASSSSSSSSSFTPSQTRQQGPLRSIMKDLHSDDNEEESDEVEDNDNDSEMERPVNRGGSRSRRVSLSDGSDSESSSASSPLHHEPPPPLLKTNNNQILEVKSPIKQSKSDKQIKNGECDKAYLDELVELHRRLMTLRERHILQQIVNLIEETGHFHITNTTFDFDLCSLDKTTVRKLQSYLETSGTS
PGC1a acetyl inh = PGC1a acetylation modulation, inhibitor mode. U2OS PGC1a acetylation, AlphaScreen anti-acetyl-lysine; with virally co-expressed GCN5 acetyltransferase. inhibition, % at 15.6 µM. 350,000 tested, 0.17% active. AID 651687;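 active means every replicate shows inhibition of at least 40%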;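 further: 0% = neutral control wells and 100% = positive control wells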
PAX8 reporter = lowers PAX8-driven luciferase in RMG-I cells | RMG-I TPO-luciferase reporter, SteadyGlo, 24 h | inhibition, % at 12.6 µM | 360,000 tested, 1.2% active | AID 652154;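 active means mean replicate inhibition at least 60% with every replicate also reaching 60%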;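 further: luciferase light reporting Pax8 driven TPO promoter activity; plate controls were median of neutral control wells for no effect and mitoxantrone controls for full effect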
EWS-Fli block = EWS/Fli transcriptional activity inhibition; A673 NR0B1-luciferase reporter, viability-normalised; inhibition, % at 12.6 µM; 350,000 tested, 0.67% active;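 active means mean inhibition of at least 50% after viability correction, with every replicate also passing that limit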;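 further: firefly luciferase signal divided by Alamar Blue viability fluorescence both relative to DMSO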
GSIS activator = GLuc luminescence reporter in INS-1E cells, primary screen for activators of glucose-dependent secretion of insulin; INS-1E GLuc reporter insulin secretion, 2-3 h; activation, % at 16.6 µM; AID 743287; 370,000 tested, 0.61% active;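 active means lowest replicate activation of at least 40%, so every replicate reaches that level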;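 further: 0% = median of neutral control wells and 100% = median of IBMX positive control wells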
DNA binder FP = small molecule DNA binding by fluorescence polarization | shares compounds with EWS-Fli block | salmon sperm DNA acridine orange fluorescence polarization | AC35, µM (titrated, usually from 68 µM), for the others: at the top dose activity change, negative = DNA binding | 640 tested, 2% active;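 active means fitted curve reaches a 35% signal fall AC35 below twice the sample's top valid tested dose, actives reach about 48 µM in these data; inactive means the rest, including activity in the rising direction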;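 further: lower polarization ratio signals compound binding to DNA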
Active calls of the source: *.

What do the screens show for `COc1cc(/C=C/C(=O)/C=C(O)/C=C/c2ccc(O)c(OC)c2)ccc1O`?
Xi reactivation: 0.0; AF4-AF9 inh: 0.9; PAX8 reporter: 0.9; EWS-Fli block: 80.9*; DNA binder FP: 29.8µM*

What do the screens show for `CC(=O)Oc1ccc(-c2ccc(C(=O)Nc3cccc(S(=O)(=O)N4CCOCC4)c3)cc2)cc1`?
Xi reactivation: 0.0; AF4-AF9 inh: -5.0; PGC1a acetyl inh: -31.8; PAX8 reporter: 40.9; EWS-Fli block: 59.2*; GSIS activator: -9.0; DNA binder FP: -7.2%

How did O=C(OCCN1C(=O)c2ccccc2C1=O)c1cc(S(=O)(=O)N2CCOCC2)ccc1F do in these assays?
PGC1a acetyl inh: 2.0; PAX8 reporter: -11.7

How did O=C(N/N=C/c1cnc(N2CCCCC2)s1)c1ccc(C(F)(F)F)cc1 do in these assays?
Xi reactivation: 0.3; AF4-AF9 inh: 2.6; PGC1a acetyl inh: -2.7; PAX8 reporter: 73.5*; EWS-Fli block: 53.7*; GSIS activator: 16.0; DNA binder FP: 0.3%

Results for CC1(C(=O)NCc2ccccc2)Cc2c(-c3cccc(C(F)(F)F)c3)ccnc2O1 (centres undefined) ?
Xi reactivation: 0.1; AF4-AF9 inh: 1.8; PGC1a acetyl inh: -11.1; PAX8 reporter: -0.4; EWS-Fli block: -2.7; GSIS activator: -30.6

How did c1ccc(CCNc2nc3ccccc3n3nnnc23)cc1 do in these assays?
PGC1a acetyl inh: 0.1

How did CC1CN(C(=O)Nc2ccccc2)c2ccccc2-[n+]2ccsc21 (centres undefined) do in these assays?
Xi reactivation: -0.1; PAX8 reporter: 4.1; GSIS activator: 2.5

What do the screens show for `COc1cc2c(c(OC)c1OC)-c1ccc(OC)c(=O)cc1[C@@H](NC(C)=O)CC2`?
Xi reactivation: 0.3; AF4-AF9 inh: -4.8; PGC1a acetyl inh: 2.6; PAX8 reporter: 95.8*; EWS-Fli block: 62.5*; GSIS activator: 14.1

Results for CCOc1ccc(OCc2cccc(C(=O)O)c2)cc1 ?
AF4-AF9 inh: -15.4; PGC1a acetyl inh: 0.7; EWS-Fli block: 88.1*; GSIS activator: 4.7

Results for COc1cccc(S(=O)(=O)N[C@@H]2CC[C@H](CCn3cc(-c4ccccc4)nn3)O[C@H]2CO)c1 ?
Xi reactivation: -0.3; AF4-AF9 inh: -0.9; PGC1a acetyl inh: 1.3; PAX8 reporter: 6.4; EWS-Fli block: 19.2; GSIS activator: -4.6

How did CCCN1C[C@H](C)[C@H](OC)CN(C)C(=O)c2cc(NC(=O)COC)ccc2OC[C@H]1C do in these assays?
Xi reactivation: 0.3; PGC1a acetyl inh: 3.2; PAX8 reporter: 12.2; EWS-Fli block: 8.6; GSIS activator: 15.8

Results for CCCCc1c(Cc2ccccc2)ncn1CCc1ccccc1OC ?
Xi reactivation: -0.1; AF4-AF9 inh: 15.5; PAX8 reporter: 62.4*; EWS-Fli block: 54.5*; GSIS activator: 174.3*; DNA binder FP: -12.8%

What do the screens show for `NC[C@H](Cc1ccccc1)NCCCCC1CCCCC1`?
Xi reactivation: 0.0; AF4-AF9 inh: 8.4; PGC1a acetyl inh: 5.1; PAX8 reporter: 16.5; EWS-Fli block: 8.3; GSIS activator: 16.9

How did Cc1ccc(N2CCN(c3ncccc3[N+](=O)[O-])CC2)c(C)c1 do in these assays?
Xi reactivation: 0.0; AF4-AF9 inh: inconclusive; PGC1a acetyl inh: -3.4; PAX8 reporter: -13.1; EWS-Fli block: -7.3; GSIS activator: -9.2

Results for Cc1nnc(N2C(=O)C(O)=C(C(=O)c3ccco3)C2c2cccc([N+](=O)[O-])c2)s1 (centres undefined) ?
Xi reactivation: 0.3; AF4-AF9 inh: 1.4; PGC1a acetyl inh: 3.0; PAX8 reporter: 7.0; EWS-Fli block: 6.3; GSIS activator: 47.6*

What do the screens show for `CCCC#Cc1ccc2c(c1)[C@H]1[C@H](CCN1S(=O)(=O)c1ccc(F)cc1)[C@H](CO)N2C`?
Xi reactivation: 0.1; AF4-AF9 inh: 0.0; PGC1a acetyl inh: -14.4; PAX8 reporter: 11.3; EWS-Fli block: 11.5; GSIS activator: 5.7

Results for CC(C)=CCC/C(C)=C/CN1C(=O)N(c2ccc(F)cc2)[C@H]2C[C@@H](c3ccccc3)[C@@H](C)[C@@H](C(=O)N3CCOCC3)C[C@H]21 ?
Xi reactivation: 1.1; AF4-AF9 inh: 3.6; PAX8 reporter: 100.9*; EWS-Fli block: 51.5*; GSIS activator: 36.7; DNA binder FP: 2.8%

Results for COc1ccc(C2=Nn3c([n+](C)c4ccccc43)SC2)cc1 ?
Xi reactivation: 0.0; AF4-AF9 inh: -0.8; PGC1a acetyl inh: -14.6; PAX8 reporter: 83.8*; EWS-Fli block: 52.7*; GSIS activator: -35.4; DNA binder FP: -2.8%

How did COC(=O)C[C@@H]1CC[C@H]2[C@H](COc3ccc(NC(=O)Nc4ccc(C#N)cc4)cc3C(=O)N2C)O1 do in these assays?
Xi reactivation: 0.4; AF4-AF9 inh: -13.0; PGC1a acetyl inh: 8.1; PAX8 reporter: -2.2; EWS-Fli block: 86.8*; GSIS activator: -16.5; DNA binder FP: 5.1%

How did CC(C)CC#Cc1ccc([C@@H]2[C@@H](CO)N3CCCCN(S(=O)(=O)c4ccc(F)cc4)C[C@H]23)cc1 do in these assays?
Xi reactivation: 1.4; AF4-AF9 inh: 4.7; PGC1a acetyl inh: -12.7; PAX8 reporter: 91.4*; EWS-Fli block: 81.9*; GSIS activator: 42.3; DNA binder FP: -10.6%

What do the screens show for `CCOc1ccc(NC(=O)C(=O)N/N=C\c2ccc(CNS(=O)(=O)c3ccccc3)o2)cc1`?
Xi reactivation: -0.1; AF4-AF9 inh: -10.5; PGC1a acetyl inh: 3.2; PAX8 reporter: -15.4; EWS-Fli block: 86.5*; GSIS activator: 4.7; DNA binder FP: 8.9%

What do the screens show for `Cc1ccc2sc(N(CCCN(C)C)C(=O)c3ccc(S(=O)(=O)N4CCc5ccccc5C4)cc3)nc2c1C`?
Xi reactivation: 1.8; AF4-AF9 inh: 9.0; PGC1a acetyl inh: -15.6; PAX8 reporter: 43.2; EWS-Fli block: 26.5; GSIS activator: -52.0

How did COc1ccc(Nc2nc(N)c([N+](=O)[O-])c(NCCO)n2)cc1 do in these assays?
Xi reactivation: 0.3; AF4-AF9 inh: 2.5; PGC1a acetyl inh: -10.8; PAX8 reporter: 7.0; EWS-Fli block: -32.7; GSIS activator: 3.0

What do the screens show for `COc1ccc(-c2cc(CNc3nc(NC(C)C)nc4cc(-c5ccccc5)sc34)on2)cc1`?
Xi reactivation: 0.5; AF4-AF9 inh: 1.6; PGC1a acetyl inh: 18.1; PAX8 reporter: 103.7*; EWS-Fli block: 53.9*; GSIS activator: 1.6; DNA binder FP: -1.4%

Results for Cc1noc(C)c1S(=O)(=O)Nc1ccc2c(c1)C(=O)N([C@@H](C)CO)C[C@H](C)[C@@H](CN(C)S(C)(=O)=O)O2 ?
Xi reactivation: 0.0; AF4-AF9 inh: -3.5; PGC1a acetyl inh: -10.3; EWS-Fli block: -0.2; GSIS activator: 7.6
